Series [1] in a line: Area under curve(AUC) value of the compound in dogs at 0.5 mg/kg dose upon oral administration. In kind it is ADME, organism-based. Details: dose 0.5 mg/kg, route oral. Conditions: dog, in vivo. In a few lines: (§1)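 Oral dosing at 0.5 mg/kg in dogs (n = 4) with plasma levels followed over time. Reported as Cmax (μM), tmax (min), terminal t1/2 (min) and AUC (μM·h), each given as mean ± spread. The same dogs later received an iv crossover dose at 0.5 mg/kg to estimate oral bioavailability.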

The nature of series [2]: Maximum plasma concentration in dogs at 0.5 mg/kg dose upon oral administration. More on the design: dose 0.5 mg/kg, route oral. Conditions: dog. In kind it is ADME, organism-based, Canis lupus familiaris. Put shortly:
as §1

Series [3] is described as follows: Final plasma concentration after intravenous infusion. Format: ADME, cell-free. To be noted: read-out: Final plasma concentration.
Series [4] can be described thus: Final plasma concentration after intravenous infusion at 5 ug/kg/min dose. In kind it is ADME, cell-free. To be noted: 0.005 mg/kg, read-out: Final plasma concentration.
Series [5] is described as follows: time required for maximum concentration in dogs at 0.5 mg/kg dose upon oral administration. Details: dose 0.5 mg/kg, route oral. Conditions: dog, in vivo. In kind it is ADME, organism-based, Canis lupus familiaris. Put shortly: as §1
The nature of series [6]: Half-life in dogs at 0.5 mg/kg dose upon oral administration. In kind it is ADME, organism-based, Canis lupus familiaris. More on the design: dose 0.5 mg/kg, route oral. To be noted: dog, in vivo. Put shortly:
as §1

A short description of series [7]: in vitro anticoagulant potency (2x APTT) against Human plasma. Format: functional.
For series [8], the system named is Rattus norvegicus. Briefly: In vivo antithrombotic activity was measured after intravenous infusion (at 10 ug/kg/min) in rat FeCl3 arterial thrombosis model; 0/6. In kind it is functional.
Series [9] addresses Prothrombin (Homo sapiens, UniProt P00734). Briefly: Inhibitory activity against thrombin (IIa) was determined.
For series [10], the target named is Serine protease 1 (Homo sapiens, UniProt P07477). Briefly: Inhibitory activity against trypsin was determined.
The test system of series [11] is Rattus norvegicus. Kind of series: In vivo antithrombotic activity was measured after intravenous infusion (at 5 ug/kg/min) in rat FeCl3 arterial thrombosis model; 4/6. In kind it is functional.
The nature of series [12]: in vitro anticoagulant potency (2x APTT) against rat plasma. Format: functional.
Series [13] relates to Rattus norvegicus. Kind of series: In vivo antithrombotic activity was measured after intravenous infusion (at 10 ug/kg/min) in rat FeCl3 arterial thrombosis model; 3/6. Format: functional.
The nature of series [14]: Area under curve(AUC) value of the compound in dogs at 1 mg/kg dose upon oral administration. Format: ADME, organism-based, Canis lupus familiaris. Details: dose 1 mg/kg, route oral. Conditions: dog, in vivo. In a few lines:
(§2)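 Dogs dosed orally at 1 mg/kg, n = 2 per compound. Plasma drug levels were followed over time to give Cmax (μM), tmax (min), elimination t1/2 (min) and AUC (μM·h).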

The nature of series [15]: Maximum plasma concentration in dogs at 1 mg/kg dose upon oral administration. Format: ADME, organism-based, Canis lupus familiaris. More on the design: dose 1 mg/kg, route oral. To be noted: dog. Put shortly:
as §2

Series [16] in a line: time required for maximum concentration in dogs at 1 mg/kg dose upon oral administration. In kind it is ADME, organism-based, Canis lupus familiaris. Details: dose 1 mg/kg, route oral. Conditions: dog, in vivo. In a few lines: as §2
Series [17] is described as follows: Half-life in dogs at 1 mg/kg dose upon oral administration. In kind it is ADME, organism-based, Canis lupus familiaris. More on the design: dose 1 mg/kg, route oral. Conditions: dog, in vivo. Put shortly:
as §2

A short description of series [18]: Area under curve(AUC) value of the compound. In kind it is ADME.
The subject of series [19] is Rattus norvegicus. Briefly: In vivo antithrombotic activity was measured after intravenous infusion (at 10 ug/kg/min) in rat FeCl3 arterial thrombosis model; 0/9. Format: functional.
Series [20] relates to Rattus norvegicus. Kind of series: In vivo antithrombotic activity was measured after intravenous infusion (at 5 ug/kg/min) in rat FeCl3 arterial thrombosis model;1/6. In kind it is functional.

Chain of Serine protease 1 (P07477 whole entry, the tested form may be a part): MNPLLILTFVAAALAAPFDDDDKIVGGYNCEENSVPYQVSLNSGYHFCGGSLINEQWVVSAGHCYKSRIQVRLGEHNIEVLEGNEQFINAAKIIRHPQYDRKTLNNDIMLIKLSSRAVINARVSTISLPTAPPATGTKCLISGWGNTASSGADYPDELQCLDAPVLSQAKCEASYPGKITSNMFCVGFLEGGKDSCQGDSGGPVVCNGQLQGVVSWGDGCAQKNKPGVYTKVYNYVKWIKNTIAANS

The AUC is concentration integrated over time. Low values mean low exposure, high ones high exposure. The Cmax is the highest concentration seen after dosing. By Tmax is commonly meant the time at which the peak concentration occurs. As usually defined, the half-life is how long it takes for the measured level to halve. A higher half-life goes with slow decline. By Ki is commonly meant the dissociation constant of the complex between target and ligand, obtained from inhibition or displacement. Low values mean tighter binding, high ones weaker binding. Consider `Cc1nc(N)ccc1CNC(=O)Cn1c(C)cnc(NCCc2ccccc2)c1=O` [L-375378], for which the area under the curve (AUC) in [1] worked out at 11.2 µM·h. In series [2], this compound had a Cmax of 1960 nM. Also, the concentration was found to be 445 nM in series [3] and 238 nM in series [4]. In series [5], the Tmax is 0.875 h. For the same compound, in series [6], the half-life came out at 3.85 h. Also, the “2x APTT” value in series [7] amounted to 410 nM; in series [12] it was 380 nM. Also, the values for the Occlusions in series [8] and in [11] were 0 and 4, respectively. Besides, the Ki in [9] came out at 0.8 nM; in [10], 1800 nM.

On to `Cc1cnc(NCCc2ccccc2)c(=O)n1CC(=O)NCc1ccc(N)nc1`, for which the “2x APTT” value in series [7] is 2100 nM. Moreover, the Ki in series [9] is 8.3 nM; in series [10] it was 1200 nM.

For `Cc1nc(N)ccc1CNC(=O)Cn1c(C)cnc(NC(C)(C)Cc2ccccc2)c1=O`, the Ki in series [9] is 24 nM; in series [10], 2600 nM.

Consider `Cc1cc(N)nc(C)c1CNC(=O)Cn1c(C)cnc(NCCc2ccccc2)c1=O`, for which, in [3], the concentration amounted to 224 nM. In addition, in [7], the “2x APTT” value was determined as 420 nM. The compound also displayed an Occlusions in series [13] of 3. For the same compound, the Ki in [9] is 0.35 nM; in series [10], 1000 nM.

`Cc1nc(N)ccc1CNC(=O)Cn1c(C)cnc(N[C@H](C)Cc2ccccc2)c1=O` had an AUC in [14] of 1.85 µM·h. This compound also returned a maximum concentration (Cmax) in series [15] of 600 nM. The concentration in series [3] came out at 554 nM. Moreover, the time of peak concentration (Tmax) in [16] was 0.417 h. Also, in series [17], the half-life came to 2.13 h. For the same compound, in series [7], the “2x APTT” value came out at 350 nM. Besides, in series [8], the Occlusions stood at 0. In addition, the results for the Ki in [9] and in series [10] were 0.52 nM and 1500 nM, respectively.

As for `Cc1nc(N)ccc1CNC(=O)Cn1c(C)cnc(N[C@@H](C)Cc2ccccc2)c1=O`, the values for the Ki in series [9] and in series [10] were 22 nM and 4800 nM, respectively.

On to `Cc1nc(N)ccc1CNC(=O)Cn1c(C)c(Cl)nc(NCCc2ccccc2)c1=O`, for which the “2x APTT” value in series [7] was found to be 5470 nM. In addition, the values for the inhibition constant (Ki) in series [9] and in series [10] were 7 nM and 2100 nM, respectively.

For the compound `Cc1nc(N)ccc1CNC(=O)Cn1c(C)ccc(NS(=O)(=O)Cc2ccccc2)c1=O` [L-374087], the area under the curve (AUC) in series [18] came to 4.42 µM·h. In series [15], this compound yielded a peak concentration (Cmax) of 990 nM. Besides, the concentration in series [3] is 586 nM; in series [4], 221 nM. The Tmax in series [16] is 1.25 h. This compound registered a half-life in series [17] of 2.57 h. Moreover, the entries for the “2x APTT” value in series [7] and in series [12] were 210 nM and 250 nM, respectively. The Occlusions in series [19] is listed as 0; in series [20], 1. The values for the Ki in series [9] and in series [10] were 0.5 nM and 3200 nM, respectively.

These data come from ChEMBL document CHEMBL1131169, “Efficacious, orally bioavailable thrombin inhibitors based on 3-aminopyridinone or 3-aminopyrazinone acetamide peptidomimetic templates” (J Med Chem, 1998).
